We go through 95 compounds from PubChem BioAssay AID635 (SRMLSC, 2007).

Structures are written as SMILES. The whole screen tested about 1,300 compounds, of which about 40 (3%) were called active. These entries were drawn from the full list. Measured potencies and affinities stand elsewhere. Values without a mark were called inactive. The rule behind the calls is not given here.

A short description of the test: growth inhibition of wild-type E. coli BW25113 pool, dose response, OD615 (AID 635).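 Note: growth measured after 20 h with compound at 37 °C.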 The conditions noted are these: pooled mutant strains; at 100 µM (top of the series). A digest of the protocol: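 Material: Keio BW25113 knockout pool, 1,275 strains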
Take `COCCCN1C(=O)c2[nH]nc(-c3ccccc3O)c2C1c1ccc(Cl)cc1` (stereo not given): the growth inhibition is -4.43%.

In the case of `O=C(COc1ccccc1)Nc1ccccc1N1CCCCC1`, the growth inhibition was -2.29%.

In the case of `CCCCn1nc(NC(=O)c2cccs2)c2cc3ccccc3nc21`, the growth inhibition was -3.62%.

Consider `O=C(c1cccs1)N(Cc1nc2sc3c(c2c(=O)[nH]1)CCCC3)C1CCCC1`, for which the growth inhibition is -3.44%.

With `CCn1nc(-c2ccccc2)nc2c(=O)n(C)c(=O)nc1-2`, the growth inhibition is 1.94%.

Regarding `Brc1cc(Br)c2ncnc(N3CCCCC3)c2c1`, the growth inhibition was 1.95%.

In the case of `CCOC(=O)c1cn(CC)c2cc(N3CCCCC3)c(F)cc2c1=O`, the growth inhibition is -1.4%.

Turning to `Cc1cccc(NC(=O)CSc2nnc(-c3cc(C)n(-c4ccccc4)c3C)o2)c1C`, the growth inhibition was 0.15%.

For the compound `c1ccc(CCN2CCN(c3ncnc4c3cnn4-c3ccccc3)CC2)cc1`, the growth inhibition was 6.43%.

For `CC1(C)CC(=O)C=C(NCCN2CCN(C(=O)Nc3ccc(Cl)c(Cl)c3)CC2)C1`, the growth inhibition was 3.54%.

As for `O=C(c1ccc(COc2ccc3c(c2)CCC3)o1)N1CCN(c2ccccc2)CC1`, the growth inhibition is -0.73%.

On to `CC1CCN(S(=O)(=O)c2cccc(C(=O)NCc3cccs3)c2)CC1`, for which the growth inhibition is 0.28%.

For the compound `CN(C)c1nc(SCCOC(=O)Nc2ccccc2)nc(N(C)C)n1`, the growth inhibition was 3.85%.

Take `CCn1cc(C(=O)Nc2nncs2)c(=O)c2cc(F)c(N3CCN(C(=O)c4ccco4)CC3)cc21`: the growth inhibition is 15.6%.

For `C=CCn1c(SCC(=O)Nc2ccc3c(c2)CCC3)nnc1-c1cccs1`, the growth inhibition is -0.97%.

In the case of `Cc1ccc(S(=O)(=O)NCCSc2nnnn2-c2cc(C)ccc2C)cc1`, the growth inhibition was 1.62%.

Turning to `Cc1ccccc1Cn1nc(C)c(NC(=O)c2noc3c2CCc2ccccc2-3)c1C`, the growth inhibition is -4.26%.

`COC(=O)c1ccc(CSc2nc3ccccc3o2)cc1`: the growth inhibition was -2.69%.

As for `Cc1c(NC(=O)Nc2ccc(Cl)c(Cl)c2)c(=O)n(-c2ccccc2)n1C`, the growth inhibition was 1.5%.

Turning to `COc1cccc(-c2cc(C(=O)N3CC4(C)CC3CC(C)(C)C4)no2)c1` (stereo not given), the growth inhibition was 0.09%.

For the compound `CCN(CCCNC(=O)c1[nH]c(C)c(C(C)=O)c1C)c1cccc(C)c1`, the growth inhibition was 1.22%.

For `CCCCCC(=O)Nc1ccccc1N1CCN(c2ccccc2)CC1`, the growth inhibition is 1.48%.

As to `Cc1[nH]n2c(=O)c3c(nc2c1-c1ccc(Cl)cc1)CCC3`, the growth inhibition is -1.19%.

As to `CCOC(=O)c1ccc(NC(=O)CCc2nc(-c3ccccc3Cl)no2)cc1`, the growth inhibition is -0.84%.

With `OC(COc1ccc(Cl)c2ccccc12)CN1CCN(c2ccccn2)CC1` (stereo not given), the growth inhibition was -3.05%.

On to `CCOc1cccc(NC(=O)C2CC(=O)N(C)C(=Nc3cccc(F)c3)S2)c1` (stereo not given), for which the growth inhibition is -8.98%.

As to `COc1ccc(C(C)(C)C)cc1NC(=O)Nc1ccc2c(c1)OCO2`, the growth inhibition was 2.22%.

For `Brc1cccc(-c2n[nH]c(-c3ccccc3)n2)c1`, the growth inhibition is 4.22%.

Take `CCOC(=O)c1cn(CC)c2cc(N3CCSCC3)c(F)cc2c1=O`: the growth inhibition is 3.43%.

Take `CCOC(=O)N1CCN(c2nc3ccccc3nc2C(C#N)S(=O)(=O)c2ccc(C)cc2)CC1` (stereo not given): the growth inhibition was -1.57%.

Regarding `CCOc1cc(S(=O)(=O)n2cc(-c3ccc(F)cc3)c(N)n2)cc(OCC)c1OCC`, the growth inhibition was -3.17%.

Take `CCOc1ccc2nc(NC(=O)C(CC)Sc3nc(C)cc(=O)[nH]3)sc2c1` (stereo not given): the growth inhibition is 0.31%.

For `O=c1c(-c2nc3ccccc3o2)c2oc3ccccc3n2c2ccccc12`, the growth inhibition was -2.69%.

As for `O=C(Nc1nc(SCc2ccc(F)cc2)ns1)c1ccco1`, the growth inhibition was 8.93%.

In the case of `COC(=O)c1[nH]c2cccc(OC)c2c1NC(=O)CN1CC2(C)CC1CC(C)(C)C2` (stereo not given), the growth inhibition was 1.93%.

Take `COc1cc2cc(C(c3nnnn3C3CCCCC3)N(C)C3CCCCC3)c(=O)[nH]c2cc1OC` (stereo not given): the growth inhibition is -2.92%.

Regarding `COc1ccccc1N1CCN(C(=O)c2cc(-c3cccc(Cl)c3)on2)CC1`, the growth inhibition is -2.98%.

`CCCCN1C(=O)C2ON(c3ccccc3C)C(c3ccco3)C2C1=O` (stereo not given): the growth inhibition was 3.87%.

As to `CC(C)OCCCNc1ncnc2c1[nH]c1ccccc12`, the growth inhibition is 0.81%.

Turning to `Cc1noc(NS(=O)(=O)c2ccc(NC(=O)Nc3ccc(Cl)c(Cl)c3)cc2)c1C`, the growth inhibition is 7.34% (active).

Regarding `COc1cc(-c2nc(Cc3ccccc3Cl)no2)cc(OC)c1OC`, the growth inhibition is -4.44%.

`Cc1noc(C)c1S(=O)(=O)N(CCc1ccccc1)Cc1ccccc1`: the growth inhibition is 3.25%.

On to `O=C(Nc1nc(-c2ccccc2)cs1)c1cccs1`, for which the growth inhibition was -1.94%.

As to `CCn1cc(C(=O)O)c(=O)c2cc(OC)ccc21`, the growth inhibition was -5.37%.

For `CN(C1CCCCC1)S(=O)(=O)c1ccc(NC(=O)c2ccc(Br)o2)cc1`, the growth inhibition was -1.39%.

Consider `CC1CN(c2oc(COc3ccc(Cl)cc3Cl)nc2C#N)CC(C)O1` (stereo not given), for which the growth inhibition is -5.37%.

Turning to `N#Cc1c(NC(NC(=O)c2ccco2)C(=O)c2ccccc2)sc2c1CCCC2` (stereo not given), the growth inhibition is 1.57%.

As to `O=C(c1ccc(COc2c(F)c(F)cc(F)c2F)o1)N1CCN(c2ccc(Cl)cc2)CC1`, the growth inhibition was -6.87%.

For `N#Cc1ccc(NC(=O)Nc2ccc(Cl)cc2)cc1`, the growth inhibition is 12.7%.

`CN(Cc1ccccc1)C(=O)CSc1nc2ccccc2c(=O)n1Cc1ccco1`: the growth inhibition is 4.9%.

`Cn1c(CSc2nc3ccccc3s2)nc2ccccc21`: the growth inhibition is -7.99%.

Take `COC(=O)c1cccc(-n2nnnc2SCC(=O)Nc2nc3c(s2)CCCC3)c1`: the growth inhibition is -0.44%.

With `CC1=C(C(=O)OC2CCCCCCC2)C(c2cccc(O)c2)NC(=O)N1` (stereo not given), the growth inhibition was 3.15%.

On to `CCOC(=O)C1CCN(C(c2cccnc2)c2c(NC(=O)c3ccco3)sc(C)c2C)CC1` (stereo not given), for which the growth inhibition is -3.15%.

Consider `COc1ccccc1N1CCN(C(c2ccccc2Cl)c2nnnn2C(C)(C)C)CC1` (stereo not given), for which the growth inhibition is -0.1%.

In the case of `CCn1cc(C(=O)O)c(=O)c2cnc(N3CCN(C(=O)Nc4ccccc4)CC3)nc21`, the growth inhibition was 5.46%.

As for `CC(C)(C)OC(=O)N1CCC[C@H]1c1nnc(SCc2ccc(Cl)cc2Cl)o1`, the growth inhibition is 6.74%.

`Cc1ccc(-n2c(C)cc(C(=O)COC(=O)c3c(C)noc3C)c2C)cc1`: the growth inhibition is -5.46%.

For the compound `Fc1ccc(Br)cc1C1C=C(c2ccc(Br)s2)Nc2ncnn21` (stereo not given), the growth inhibition is -4.11%.

Regarding `CN1/C(=C\C(=O)COc2ccc3c(c2)OCO3)C(C)(C)c2ccccc21`, the growth inhibition was -6.25%.

On to `CCN(C(=O)c1ccc(C(C)(C)C)cc1)c1nnc(Cn2nnc3ccccc32)s1`, for which the growth inhibition is 2.41%.

On to `COc1ccc(Cn2c(=O)sc3ccccc32)cc1`, for which the growth inhibition is 2.87%.

For `CC(=O)c1c(O)cc(C)n(Nc2nc(C)cc(C)n2)c1=O`, the growth inhibition is -5.46%.

With `O=C(CN(C(=O)CNC(=O)c1ccco1)c1ccc(Cl)c(Cl)c1)NC1CCCCC1`, the growth inhibition is 1.85%.

Turning to `CCOC(=O)Cc1ccc(NS(=O)(=O)c2ccc(SC)cc2)cc1`, the growth inhibition is 0.18%.

Take `Cc1cccc(Nc2nc(-c3ccccn3)cs2)n1`: the growth inhibition is -0.44%.

As to `Cc1cc(C)c(O)c(-c2cc(C(=O)Nc3ccc(S(=O)(=O)N4CCOCC4)cc3)[nH]n2)c1`, the growth inhibition is 3.2%.

For the compound `c1ccc2c(c1)CCN(c1nc3cc4c(cc3s1)OCCO4)C2`, the growth inhibition was 0.44%.

As to `CCOC(=O)c1ccc(-n2[nH]c(-c3ccccc3)cc2=O)cc1`, the growth inhibition is -2.7%.

On to `N#Cc1cn(Cc2cccc(Cl)c2)c2ccccc12`, for which the growth inhibition was 7.22%.

In the case of `N=C(N)c1c(O)n(C2CCCCC2)c(=O)n(C2CCCCC2)c1=O`, the growth inhibition is 3.33%.

Consider `CC(C)c1ccc(Nc2nc(NCc3ccco3)nc(N3CCOCC3)n2)cc1`, for which the growth inhibition is -1.77%.

`CCOc1ccc(-c2nc(C#N)c(N3CCCCCC3)o2)cc1`: the growth inhibition is -1.95%.

With `CCOC(=O)c1ccc(N2C(=O)c3n[nH]c(C)c3C2c2ccc(OC)cc2OC)cc1` (stereo not given), the growth inhibition was -0.55%.

On to `Cc1onc(-c2ccccc2)c1C(=O)Nc1nnc(N(C)Cc2ccccc2)s1`, for which the growth inhibition was -4.99%.

Turning to `Cn1cccc1C(=O)Nc1nc(-c2ccccn2)cs1`, the growth inhibition is 1.36%.

Regarding `CC(C)C(c1nnnn1C1CCCC1)N1c2ccccc2CC1C` (stereo not given), the growth inhibition is 0.18%.

As to `O=C(Nc1cccc(C(F)(F)F)c1)N1CCC(c2nc(-c3ccc(F)cc3)no2)CC1`, the growth inhibition is -2.79%.

As to `Cc1cccc(N2CCN(C(=O)C34CC5CC(CC(C5)C3)C4)CC2)c1C`, the growth inhibition is 4.49%.

Turning to `CCc1ccc2oc(=O)cc(CN(C)Cc3ccccc3)c2c1`, the growth inhibition was 0.54%.

In the case of `CCc1ccccc1N(C)C(=O)CCc1nc(-c2ccc(C)cc2)no1`, the growth inhibition is -3.1%.

Turning to `CCOc1ccc(N(CC(=O)Nc2cccc(Cl)c2)S(=O)(=O)c2c(C)noc2C)cc1`, the growth inhibition was 2.36%.

With `CC1CCCC(C)N1C(=O)CN1C(=O)C(C)(C)Oc2ccc(C(=O)NC3CCCCC3)cc21` (stereo not given), the growth inhibition was -0.3%.

Take `Cc1ccc(CN2CCSc3ccc(C(=O)N4CCN(c5ncccn5)CC4)cc32)cc1`: the growth inhibition was -4.07%.

Take `Cc1ccc(-n2c(C)cc(C3N=C(N)Nc4nc5ccccc5n43)c2C)c(C)c1` (stereo not given): the growth inhibition was 6.51%.

As for `Cc1ccccc1OCCCN1C(=O)C(=O)c2cccc(C)c21`, the growth inhibition was -1.21%.

For the compound `CN1CCN(CC(=O)N2CCn3c4c(c5cc(C6CCCCC6)ccc53)CCCC42)CC1` (stereo not given), the growth inhibition was 1.85%.

With `COc1ccc2[nH]c(=O)c(CN(C(=O)NC3CCCCC3)C3CCCCC3)cc2c1`, the growth inhibition is -1.14%.

For the compound `Cc1ccc(Nc2nc(CSc3nnnn3-c3ccccc3)cs2)cc1`, the growth inhibition is -12.4%.

With `O=C(CSc1nnnn1C1CCCCC1)Nc1nc2c(s1)CCCC2`, the growth inhibition is -0.43%.

For `CCOC(=O)c1sc(NC(=O)CSc2n[nH]c(-c3ccccc3)n2)c(C#N)c1C`, the growth inhibition is 1.14%.

Regarding `Cc1cc(Nc2ccccc2)nc(-c2ccccc2O)n1`, the growth inhibition was 1.65%.

Take `O=c1n(Cc2ccccc2)c2cc(Cl)cnc2n1Cc1ccccc1`: the growth inhibition is -2.48%.

As for `Cc1ccc2[nH]c(=O)c(C(c3nnnn3C3CCCC3)N(Cc3cccnc3)Cc3ccco3)cc2c1` (stereo not given), the growth inhibition is 0.6%.

As for `COc1ccc(S(=O)(=O)N(Cc2cccs2)C2CCCC2)cc1`, the growth inhibition was 3.24%.
